Measurements published in ChEMBL document CHEMBL4765483 (J Med Chem, 2021).

Target: T1, Adenosine receptor A3 (Homo sapiens) (UniProt P0DMS8)
T1 sequence (whole entry): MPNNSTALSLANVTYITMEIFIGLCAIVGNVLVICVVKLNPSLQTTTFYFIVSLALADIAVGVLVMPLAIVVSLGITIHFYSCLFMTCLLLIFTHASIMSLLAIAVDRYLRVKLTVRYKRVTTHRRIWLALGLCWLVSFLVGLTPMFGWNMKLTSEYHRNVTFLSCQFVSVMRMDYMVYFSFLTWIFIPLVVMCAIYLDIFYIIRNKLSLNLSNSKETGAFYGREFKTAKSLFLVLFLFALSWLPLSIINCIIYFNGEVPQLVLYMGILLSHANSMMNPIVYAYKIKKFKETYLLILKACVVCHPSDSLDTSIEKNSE
Assay: Displacement of [3H]NECA from adenosine A3 receptor expressed in human HeLa cell membranes at 1 uM incubated for 180 mins by scintillation counting method
Conditions: Cell membrane
Method in brief: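 hA3AR in HeLa membranes (3 pmol/mg protein) with 10 nM [3H]NECA (KD 8.7 nM); nonspecific binding with 100 μM R-PIA; incubated 180 min at 25 °C, washed, filtered, radioactivity counted.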

| SMILES | inhibition |
| --- | --- |
| CC1=C(C(N)=O)C(c2cccs2)NC(=O)N1 (racemic) | 1% |
| CCC(CC)OC(=O)C1=C(C)NC(=O)NC1c1ccoc1 (racemic) | 5% |
| CC1=C(C(=O)C2CC2)C(c2ccsc2)NC(=O)N1 (racemic) | 1% |
| CC1=C(C(=O)OC(C)(C)C)C(c2cccs2)NC(=O)N1 (racemic) | 7% |
| CC1=C(C(=O)OCC(C)C)C(c2ccsc2)NC(=S)N1 (racemic) | 2% |
| CCCOC(=O)C1=C(C)NC(=S)NC1c1ccco1 (racemic) | 1% |
| CC1=C(C(N)=O)C(c2ccoc2)NC(=O)N1 (racemic) | 2% |
| CC1=C(C(=O)OCC(C)C)C(c2cccs2)NC(S)=N1 (racemic) | 4% |
| CC1=C(C(=O)NC(C)C)C(c2ccsc2)NC(=O)N1 (racemic) | 1% |
| CCCOC(=O)C1=C(C)N(C)C(=O)NC1c1ccoc1 (racemic) | 16% |
| CC1=C(C(=O)OCC(C)C)C(c2ccsc2)NC(=O)N1C (racemic) | 4% |
| CCCOC(=O)C1=C(C)N(C)C(=O)NC1c1cccs1 (racemic) | 4% |
| CC1=C(C(=O)OCC(C)C)C(c2ccoc2)NC(=O)N1C (racemic) | 16% |
| COC(=O)C1=C(C)NC(=O)NC1c1ccsc1 (racemic) | 3% |
| CC1=C(C(=O)OC2CCCCC2)C(c2ccco2)NC(=O)N1 (racemic) | 4% |
| CC1=C(C(=O)OCc2ccccc2)C(c2ccco2)NC(=S)N1 (racemic) | 4% |
| CC1=C(C(=O)OCc2ccccc2)C(c2ccoc2)NC(=O)N1C (racemic) | 25% |
| CCCC(=O)C1=C(C)NC(=O)NC1c1cccs1 (racemic) | 2% |
| CC1=C(C(=O)OC(C)(C)C)C(c2ccsc2)NC(=S)N1 (racemic) | 16% |
| CCN(CC)C(=O)C1=C(C)NC(=O)NC1c1ccoc1 (racemic) | 37% |
| CC1=C(C(=O)C2CC2)C(c2ccoc2)NC(=O)N1 (racemic) | 16% |
| CC1=C(C(=O)OCc2ccccc2)C(c2cccs2)NC(=S)N1 (racemic) | 24% |
| CCNC(=O)C1=C(C)NC(=O)NC1c1ccsc1 (racemic) | 1% |

Target: Adenosine receptor A2a (Homo sapiens) (UniProt P29274)
Sequence (P29274 whole entry): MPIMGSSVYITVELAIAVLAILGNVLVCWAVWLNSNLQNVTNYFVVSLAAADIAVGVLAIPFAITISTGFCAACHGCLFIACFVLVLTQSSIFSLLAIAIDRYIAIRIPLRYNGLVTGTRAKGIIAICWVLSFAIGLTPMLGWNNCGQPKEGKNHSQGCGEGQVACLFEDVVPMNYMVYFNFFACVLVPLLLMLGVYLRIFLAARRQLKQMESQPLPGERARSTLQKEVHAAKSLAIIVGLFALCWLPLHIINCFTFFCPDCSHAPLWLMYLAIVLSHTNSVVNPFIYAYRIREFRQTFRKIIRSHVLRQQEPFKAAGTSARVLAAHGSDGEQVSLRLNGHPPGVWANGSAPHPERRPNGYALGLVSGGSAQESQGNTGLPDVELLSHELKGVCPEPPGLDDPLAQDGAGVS
Assay: Displacement of [3H]ZM2421385 from adenosine A2A receptor expressed in human HeLa cell membranes at 1 uM incubated for 30 mins by scintillation counting method
Conditions: Cell membrane

| SMILES | inhibition |
| --- | --- |
| CC1=C(C(N)=O)C(c2cccs2)NC(=O)N1 (racemic) | 1% |
| CCC(CC)OC(=O)C1=C(C)NC(=O)NC1c1ccoc1 (racemic) | 2% |
| CC1=C(C(=O)C2CC2)C(c2ccsc2)NC(=O)N1 (racemic) | 4% |
| CC1=C(C(=O)OC(C)(C)C)C(c2cccs2)NC(=O)N1 (racemic) | 10% |
| CC1=C(C(=O)OCC(C)C)C(c2ccsc2)NC(=S)N1 (racemic) | 1% |
| CCCOC(=O)C1=C(C)NC(=S)NC1c1ccco1 (racemic) | 2% |
| CC1=C(C(N)=O)C(c2ccoc2)NC(=O)N1 (racemic) | 3% |
| CC1=C(C(=O)OCC(C)C)C(c2cccs2)NC(S)=N1 (racemic) | 2% |
| CC1=C(C(=O)NC(C)C)C(c2ccsc2)NC(=O)N1 (racemic) | 1% |
| CCCOC(=O)C1=C(C)N(C)C(=O)NC1c1ccoc1 (racemic) | 1% |
| CC1=C(C(=O)OCC(C)C)C(c2ccsc2)NC(=O)N1C (racemic) | 2% |
| CCCOC(=O)C1=C(C)N(C)C(=O)NC1c1cccs1 (racemic) | 1% |
| CC1=C(C(=O)OCC(C)C)C(c2ccoc2)NC(=O)N1C (racemic) | 4% |
| COC(=O)C1=C(C)NC(=O)NC1c1ccsc1 (racemic) | 2% |
| CC1=C(C(=O)OC2CCCCC2)C(c2ccco2)NC(=O)N1 (racemic) | 5% |
| CC1=C(C(=O)OCc2ccccc2)C(c2ccco2)NC(=S)N1 (racemic) | 12% |
| CC1=C(C(=O)OCc2ccccc2)C(c2ccoc2)NC(=O)N1C (racemic) | 37% |
| CCCC(=O)C1=C(C)NC(=O)NC1c1cccs1 (racemic) | 23% |
| CC1=C(C(=O)OC(C)(C)C)C(c2ccsc2)NC(=S)N1 (racemic) | 22% |
| CCN(CC)C(=O)C1=C(C)NC(=O)NC1c1ccoc1 (racemic) | 6% |
| CC1=C(C(=O)C2CC2)C(c2ccoc2)NC(=O)N1 (racemic) | 1% |
| CC1=C(C(=O)OCc2ccccc2)C(c2cccs2)NC(=S)N1 (racemic) | 63% |
| CCNC(=O)C1=C(C)NC(=O)NC1c1ccsc1 (racemic) | 17% |

Target: T2, Adenosine receptor A2b (Homo sapiens) (UniProt P29275)
T2 sequence (whole entry): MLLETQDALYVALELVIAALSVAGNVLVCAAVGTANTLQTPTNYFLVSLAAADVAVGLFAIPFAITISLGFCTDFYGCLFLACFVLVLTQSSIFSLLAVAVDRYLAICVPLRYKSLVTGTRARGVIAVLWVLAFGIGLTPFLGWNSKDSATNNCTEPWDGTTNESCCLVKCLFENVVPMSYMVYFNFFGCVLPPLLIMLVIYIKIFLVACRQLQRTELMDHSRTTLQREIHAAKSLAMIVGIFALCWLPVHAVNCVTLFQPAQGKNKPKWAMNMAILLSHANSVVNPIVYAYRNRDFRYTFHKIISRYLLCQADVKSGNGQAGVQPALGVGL
Assay: Displacement of [3H]DPCPX from human adenosine A2B receptor expressed in HEK293 cell membranes at 1 uM incubated for 30 mins by scintillation counting method
Conditions: Cell membrane

| SMILES | inhibition |
| --- | --- |
| CC1=C(C(N)=O)C(c2cccs2)NC(=O)N1 (racemic) | 3% |
| CCC(CC)OC(=O)C1=C(C)NC(=O)NC1c1ccoc1 (racemic) | 28% |
| CC1=C(C(=O)C2CC2)C(c2ccsc2)NC(=O)N1 (racemic) | 1% |
| CC1=C(C(=O)OC(C)(C)C)C(c2cccs2)NC(=O)N1 (racemic) | 38% |
| CC1=C(C(=O)OCC(C)C)C(c2ccsc2)NC(=S)N1 (racemic) | 15% |
| CC1=C(C(N)=O)C(c2ccoc2)NC(=O)N1 (racemic) | 6% |
| CC1=C(C(=O)OCC(C)C)C(c2cccs2)NC(S)=N1 (racemic) | 12% |
| CC1=C(C(=O)NC(C)C)C(c2ccsc2)NC(=O)N1 (racemic) | 3% |
| CCCOC(=O)C1=C(C)N(C)C(=O)NC1c1ccoc1 (racemic) | 2% |
| CC1=C(C(=O)OCC(C)C)C(c2ccsc2)NC(=O)N1C (racemic) | 1% |
| CCCOC(=O)C1=C(C)N(C)C(=O)NC1c1cccs1 (racemic) | 1% |
| CC1=C(C(=O)OCC(C)C)C(c2ccoc2)NC(=O)N1C (racemic) | 1% |
| COC(=O)C1=C(C)NC(=O)NC1c1ccsc1 (racemic) | 36% |
| CC1=C(C(=O)OC2CCCCC2)C(c2ccco2)NC(=O)N1 (racemic) | 1% |
| CCCC(=O)C1=C(C)NC(=O)NC1c1cccs1 (racemic) | 9% |
| CC1=C(C(=O)OC(C)(C)C)C(c2ccsc2)NC(=S)N1 (racemic) | 26% |
| CCN(CC)C(=O)C1=C(C)NC(=O)NC1c1ccoc1 (racemic) | 12% |
| CC1=C(C(=O)C2CC2)C(c2ccoc2)NC(=O)N1 (racemic) | 10% |
| CCNC(=O)C1=C(C)NC(=O)NC1c1ccsc1 (racemic) | 1% |

Same assay, conditions: Cell membrane, filed as antagonist

| SMILES | inhibition |
| --- | --- |
| CCCOC(=O)C1=C(C)NC(=S)NC1c1ccco1 (racemic) | 46% |
| CC1=C(C(=O)OCc2ccccc2)C(c2ccco2)NC(=S)N1 (racemic) | 41% |
| CC1=C(C(=O)OCc2ccccc2)C(c2ccoc2)NC(=O)N1C (racemic) | 49% |
| CC1=C(C(=O)OCc2ccccc2)C(c2cccs2)NC(=S)N1 (racemic) | 45% |

Target: T3, Adenosine receptor A1 (Homo sapiens) (UniProt P30542)
T3 sequence (whole entry): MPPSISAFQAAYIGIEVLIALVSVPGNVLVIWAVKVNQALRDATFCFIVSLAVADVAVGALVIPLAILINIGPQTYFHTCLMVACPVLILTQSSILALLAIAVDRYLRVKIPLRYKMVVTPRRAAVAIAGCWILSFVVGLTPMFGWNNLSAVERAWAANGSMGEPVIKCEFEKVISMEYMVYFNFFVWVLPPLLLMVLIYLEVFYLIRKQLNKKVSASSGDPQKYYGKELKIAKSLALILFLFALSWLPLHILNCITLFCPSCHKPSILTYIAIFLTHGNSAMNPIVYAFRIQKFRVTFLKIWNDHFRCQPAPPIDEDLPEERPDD
Assay: Displacement of [3H]DPCPX from human adenosine A1 receptor expressed in CHO cell membranes at 1 uM incubated for 60 mins by scintillation counting method
Conditions: Cell membrane

| SMILES | inhibition |
| --- | --- |
| CC1=C(C(N)=O)C(c2cccs2)NC(=O)N1 (racemic) | 2% |
| CCC(CC)OC(=O)C1=C(C)NC(=O)NC1c1ccoc1 (racemic) | 17% |
| CC1=C(C(=O)C2CC2)C(c2ccsc2)NC(=O)N1 (racemic) | 2% |
| CC1=C(C(=O)OC(C)(C)C)C(c2cccs2)NC(=O)N1 (racemic) | 26% |
| CC1=C(C(=O)OCC(C)C)C(c2ccsc2)NC(=S)N1 (racemic) | 8% |
| CCCOC(=O)C1=C(C)NC(=S)NC1c1ccco1 (racemic) | 1% |
| CC1=C(C(N)=O)C(c2ccoc2)NC(=O)N1 (racemic) | 1% |
| CC1=C(C(=O)OCC(C)C)C(c2cccs2)NC(S)=N1 (racemic) | 1% |
| CC1=C(C(=O)NC(C)C)C(c2ccsc2)NC(=O)N1 (racemic) | 8% |
| CCCOC(=O)C1=C(C)N(C)C(=O)NC1c1ccoc1 (racemic) | 1% |
| CC1=C(C(=O)OCC(C)C)C(c2ccsc2)NC(=O)N1C (racemic) | 8% |
| CCCOC(=O)C1=C(C)N(C)C(=O)NC1c1cccs1 (racemic) | 9% |
| CC1=C(C(=O)OCC(C)C)C(c2ccoc2)NC(=O)N1C (racemic) | 4% |
| COC(=O)C1=C(C)NC(=O)NC1c1ccsc1 (racemic) | 7% |
| CC1=C(C(=O)OC2CCCCC2)C(c2ccco2)NC(=O)N1 (racemic) | 1% |
| CC1=C(C(=O)OCc2ccccc2)C(c2ccco2)NC(=S)N1 (racemic) | 32% |
| CC1=C(C(=O)OCc2ccccc2)C(c2ccoc2)NC(=O)N1C (racemic) | 51% |
| CCCC(=O)C1=C(C)NC(=O)NC1c1cccs1 (racemic) | 2% |
| CC1=C(C(=O)OC(C)(C)C)C(c2ccsc2)NC(=S)N1 (racemic) | 16% |
| CCN(CC)C(=O)C1=C(C)NC(=O)NC1c1ccoc1 (racemic) | 15% |
| CC1=C(C(=O)C2CC2)C(c2ccoc2)NC(=O)N1 (racemic) | 1% |
| CC1=C(C(=O)OCc2ccccc2)C(c2cccs2)NC(=S)N1 (racemic) | 34% |
| CCNC(=O)C1=C(C)NC(=O)NC1c1ccsc1 (racemic) | 3% |
